Laboratory results from ChEMBL document CHEMBL1148798, “High-efficacy 5-HT1A agonists for antidepressant treatment: a renewed opportunity” (J Med Chem, 2007).

Columns and labels:
[1] = target: T1, 5-hydroxytryptamine receptor 1A (Rattus norvegicus, UniProt P19327); assay: Binding affinity to 5HT1A receptor in rat cortex membrane; type: cell membranes
T1 sequence (P19327 whole entry): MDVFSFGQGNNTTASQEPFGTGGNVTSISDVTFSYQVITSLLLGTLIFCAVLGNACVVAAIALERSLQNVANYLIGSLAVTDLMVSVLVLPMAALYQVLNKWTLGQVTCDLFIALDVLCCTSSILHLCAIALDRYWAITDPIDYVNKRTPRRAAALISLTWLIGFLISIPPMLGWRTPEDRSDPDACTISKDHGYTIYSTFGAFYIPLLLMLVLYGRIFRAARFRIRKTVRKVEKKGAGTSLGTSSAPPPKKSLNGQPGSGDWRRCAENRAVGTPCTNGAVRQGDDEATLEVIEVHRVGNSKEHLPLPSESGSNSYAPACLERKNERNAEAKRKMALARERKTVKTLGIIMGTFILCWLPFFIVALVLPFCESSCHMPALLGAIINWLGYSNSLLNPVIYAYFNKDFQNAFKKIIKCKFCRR

[2] = tested on: Rattus norvegicus; assay: Induction of forepaw treading in orally dosed rat after 60 mins; type: functional; details: po, 1 h
In short: (§1)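 Compounds given po in H2O (10 mL/kg) to rats, five per dose, doses as free base. Forepaw treading sampled in 10 s per rat repeated 10 times over 10 min at 55-65 min. Present if uninterrupted for ≥3 s, responder if score ≥1. Flat body posture scored if present the whole period. […] Ratio is FBP ED50/FPT ED50.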

[3] = tested on: Rattus norvegicus; assay: Antidepressant like activity in orally dosed rat after 60 mins by forced swimming test; type: functional; details: po, 1 h
In short: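 Porsolt-type test in rats: 15 min swim in a cylinder with 17 cm water at 25 °C, then 5 min retest 24 h later. Immobility scored blind. Vehicle po after session 1. Compound or vehicle po (10 mL/kg) 1 h before retest, n = 5-12 per dose, doses 0.01-40 mg/kg. Responders had immobility <138 s. […] MSD by Kruskal-Wallis then Dunn's test.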

[4] = target: T2, 5-hydroxytryptamine receptor 1A (Homo sapiens) (UniProt P08908); assay: Agonist activity at human 5HT1A receptor expressed in C6 cells assessed as stimulation of [35S]GTP-gamma-S binding relative to 5-hydroxytryptamine; type: functional, cell-based
T2 sequence (whole entry): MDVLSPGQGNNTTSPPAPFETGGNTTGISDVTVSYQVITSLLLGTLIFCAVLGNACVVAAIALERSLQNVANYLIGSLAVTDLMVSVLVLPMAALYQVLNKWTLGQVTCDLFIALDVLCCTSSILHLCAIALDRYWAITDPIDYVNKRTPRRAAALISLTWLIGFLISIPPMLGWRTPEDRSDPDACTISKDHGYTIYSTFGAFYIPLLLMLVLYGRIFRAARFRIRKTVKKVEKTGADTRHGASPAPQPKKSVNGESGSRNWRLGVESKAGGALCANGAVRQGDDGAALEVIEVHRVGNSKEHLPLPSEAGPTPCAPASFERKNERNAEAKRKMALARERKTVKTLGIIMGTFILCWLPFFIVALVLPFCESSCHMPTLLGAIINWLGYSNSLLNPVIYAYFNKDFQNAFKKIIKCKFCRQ
In short: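 Membranes from C6-glial cells expressing h5-HT1A, diluted 20-fold in 20 mM HEPES with 30 µM GDP, 100 mM NaCl, 3 mM MgCl2, 0.2 mM ascorbic acid (16-38 µg protein). Compound preincubated 30 min at 25 °C, then 500 pM [35S]GTPγS added. Six concentrations tested. Nonspecific binding with 10 µM GTPγS.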

[5] = tested on: Rattus norvegicus; assay: Induction of flat body posture in orally dosed rat as after 60 mins; type: functional; details: po, 1 h; in short: as §1
[6] = organism: Rattus norvegicus; assay: Ratio of ED50 for flat body posture induction in rat to ED50 for forepaw treading induction in rat
[7] = Bioavailability in orally dosed rat; type: ADME, organism-based; details: in vivo, po
[8] = Dissociation constant, pKa of the compound; type: physicochemical
[9] = Lipophilicity, log D of the compound; type: physicochemical; details: octanol/water
[10] = target: T3, 5-hydroxytryptamine receptor 1A (Homo sapiens, UniProt P08908); assay: Agonist activity at human 5HT1A receptor expressed in C6 cells assessed as stimulation of [35S]GTPgammaS binding; type: functional, cell-based
T3 sequence (P08908 whole entry): T2 sequence (whole entry)

[11] = Bioavailability in rat; type: ADME, organism-based; details: in vivo
[12] = Bioavailability in dog; type: ADME, organism-based, Canis lupus familiaris; details: in vivo

Compound	Ki [1] [µM]	ED50 [2] [mg/kg]	ED50 [3] [mg/kg]	Emax [4] [%]	ED50 [5] [mg/kg]	EC50 [10] [µM]	also measured
CCc1cnc(CNCC2(F)CCN(C(=O)c3ccc(F)c(Cl)c3)CC2)nc1	0.0562	–	–	–	–	–	–
COC(=O)c1cnc(CNCC2(F)CCN(C(=O)c3ccc(F)c(Cl)c3)CC2)nc1	0.219	–	–	–	–	–	–
CCCN(CCC)C1CCc2cccc(O)c2C1 (stereo unspecified) [8-OH-DPAT]	–	40	0.75	35.9	> 40	–	–
Cc1cnc(CNCC2(F)CCN(C(=O)c3ccc(F)c(Cl)c3)CC2)nc1	0.00224	1.5	0.05	70.3	8.3	0.389	Ratio [6]: 5.5; bioavailability [7]: > 80%; pKa [8]: 6.7; logD [9]: 1.5
O=C(c1ccc(F)c(Cl)c1)N1CCC(F)(CNCc2nccc(-c3ccco3)n2)CC1	0.000427	–	> 2.5	79	–	0.01	–
CNc1nc(CNCC2(F)CCN(C(=O)c3ccc(F)c(Cl)c3)CC2)ncc1Cl	0.000741	–	0.32	71.8	–	0.0427	–
COc1ccnc(CNCC2(F)CCN(C(=O)c3ccc(F)c(Cl)c3)CC2)n1	0.00646	–	–	75.5	–	0.447	–
O=C(c1ccc(F)c(Cl)c1)N1CCC(F)(CNCc2ncc(CO)cn2)CC1	0.117	–	–	–	–	–	–
O=C(c1ccc(F)c(Cl)c1)N1CCC(F)(CNCc2ncc(C(F)F)cn2)CC1	0.0251	–	–	82.5	–	3.63	–
O=C(c1ccc(F)c(Cl)c1)N1CCC(F)(CNCc2ccc(CF)cn2)CC1	0.0012	6.1	0.17	61	16	0.229	Ratio [6]: 2.6
O=C(c1ccc(F)c(Cl)c1)N1CCC(F)(CNCc2ncccn2)CC1	0.0955	–	–	–	–	–	–
O=C(c1ccc(F)c(Cl)c1)N1CCC(F)(CNCc2ncc(Cl)cn2)CC1	0.00339	–	0.03	76	–	0.155	–
CC(=O)Nc1cccc(N2CCN(CCCCNS(=O)(=O)CC3CCCCC3)CC2)c1 [NALUZOTAN]	0.0302	> 40	> 40	6.6	> 40	0.0933	–
CN(C)c1ccnc(CNCC2(F)CCN(C(=O)c3ccc(F)c(Cl)c3)CC2)n1	0.00229	–	–	63.4	–	0.0891	–
Cc1ccc(CNCC2(F)CCN(C(=O)c3ccc(F)c(Cl)c3)CC2)nn1	0.00562	–	–	89.7	–	7.94	–
O=C(O)c1ccc(CNCC2(F)CCN(C(=O)c3ccc(F)c(Cl)c3)CC2)nc1	> 10	–	–	–	–	–	–
O=C(c1ccc(F)c(Cl)c1)N1CCC(F)(CNCc2ccc(C(F)F)cn2)CC1	0.0038	2.5	–	96.4	4.2	0.24	Ratio [6]: 1.7
O=C(c1ccc(F)c(Cl)c1)N1CCC(F)(CNCc2ccc(CO)cn2)CC1	0.00741	–	–	80	–	2.04	–
O=c1[nH]c2ccccc2n1CCN1CCN(c2cccc(C(F)(F)F)c2)CC1 [FLIBANSERIN]	0.0117	> 40	> 320	72	20	0.631	–
CNc1nc(CNCC2(F)CCN(C(=O)c3ccc(F)c(Cl)c3)CC2)ncc1C	0.00174	–	–	64.1	–	0.0851	–
Cc1ccc(CNCC2(F)CCN(C(=O)c3ccc(F)c(Cl)c3)CC2)nc1 [BEFIRADOL]	–	0.38	0.06	–	1.4	–	pKa [8]: 6.4; logD [9]: 2.6; bioavailability [11]: > 70%; bioavailability [12]: > 70%
CNc1ccnc(CNCC2(F)CCN(C(=O)c3ccc(F)c(Cl)c3)CC2)n1	0.00479	–	–	58.8	–	0.309	–
Cc1cnc(CNCC2(F)CCN(C(=O)c3ccc(F)c(Cl)c3)CC2)cn1	0.0661	–	–	–	–	–	–
O=C(c1ccc(F)c(Cl)c1)N1CCC(F)(CNCc2ccc(Cl)cn2)CC1	0.000692	3.8	–	80.4	4.9	0.0692	Ratio [6]: 1.3
